Test results published in PMC4010290 (Journal of Agricultural and Food Chemistry, 2014).

How the values were obtained:
[1] = molecular target: T1, Bovine serum albumin (BSA) (Bos taurus, UniProt P02769); assay: BSA fluorescence quenching; assay type: binding; conditions: for KSV (Stern–Volmer constant, BSA fluorescence quenching): 3 μM BSA, 22 °C
[2] = molecular target: Bovine serum albumin (BSA), Trp134 and Trp213 (Bos taurus, UniProt P02769); assay: Time domain fluorescence lifetime of the two Trp residues of BSA; assay type: binding; conditions: for τ fluorescence lifetime Trp134 / τ fluorescence lifetime Trp213: 25 μM phenolic
Sequence of Bovine serum albumin (BSA), Trp134 and Trp213 (P02769 25-607): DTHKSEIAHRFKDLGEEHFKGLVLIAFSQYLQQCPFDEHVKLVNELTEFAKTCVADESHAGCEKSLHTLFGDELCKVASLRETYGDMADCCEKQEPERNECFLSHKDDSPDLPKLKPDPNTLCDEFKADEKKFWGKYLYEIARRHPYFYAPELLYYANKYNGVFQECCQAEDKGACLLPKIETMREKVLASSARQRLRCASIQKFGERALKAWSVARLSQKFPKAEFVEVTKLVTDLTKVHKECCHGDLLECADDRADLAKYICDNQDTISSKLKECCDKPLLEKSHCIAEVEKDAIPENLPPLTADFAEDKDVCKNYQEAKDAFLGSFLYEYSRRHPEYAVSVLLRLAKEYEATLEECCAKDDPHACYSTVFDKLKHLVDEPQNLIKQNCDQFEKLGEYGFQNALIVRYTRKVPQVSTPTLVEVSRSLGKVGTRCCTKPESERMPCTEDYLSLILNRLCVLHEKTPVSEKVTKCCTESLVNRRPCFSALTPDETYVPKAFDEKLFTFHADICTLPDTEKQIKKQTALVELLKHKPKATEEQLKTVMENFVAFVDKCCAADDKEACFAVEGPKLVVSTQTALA
In short: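 BSA (3 μM final) mixed with test compound (25 μM) in 0.2 M sodium phosphate with 0.1 M NaCl at pH 3.0, 5.0 or 7.4. Samples vortexed, nitrogen-sparged 20 min, then held 1 h at 22 °C. Time-correlated single-photon counting used 250 nm LED excitation, collecting to 10000 peak counts. Biexponential decay fit gave lifetimes and amplitudes for Trp134 and Trp213.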

[3] = molecular target: T1, Bovine serum albumin (BSA); assay: Induced circular dichroism spectra of BSA; assay type: binding; conditions: 200 μM ligand; 30 μM BSA; pH 7.4
In short: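 BSA at 30 μM in 0.2 M sodium phosphate, pH 7.4, with test compound at 0–200 μM, dissolved from water stocks. CD recorded 355–245 nm in a 1 mm cell under dry nitrogen at 298–301 K. Settings were 12 accumulated scans, 0.5 nm pitch, 1.0 nm bandwidth and 100 nm/min. Buffer spectrum subtracted, and induced CD calculated from sample spectra by the paper's equation.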

BSA Sudlow site I = conditions: cited from earlier work
BSA = BSA (Bos taurus, UniProt P02769); assay type: binding, bovine; conditions: pH 7.4; TB up to a 50-fold excess
Sequence of BSA (P02769 25-607): as above

BSA Sudlow site II = conditions: cited from earlier work

T1 sequence (P02769 25-607): as above

Oc1cc(O)c2c(c1)O[C@H](c1cc(O)c(O)c(O)c1)[C@H](O)C2 [EGC, (−)-Epigallocatechin]
Apparent affinity for BSA [1]: about 10^3 M^–1
KSV (Stern–Volmer constant, BSA fluorescence quenching) ([1]; pH 3.0): 0.30 × 10^4 M^–1
KSV (Stern–Volmer constant, BSA fluorescence quenching) ([1]; pH 5.0): 0.23 × 10^4 M^–1
KSV (Stern–Volmer constant, BSA fluorescence quenching) ([1]; pH 7.4): 0.64 × 10^4 M^–1
Change of lifetime of either Trp ([2]; any pH, 25 μM): did not change the lifetime
τ fluorescence lifetime Trp134 ([2]; pH 3.0): 5.41 ns
τ fluorescence lifetime Trp213 ([2]; pH 3.0): 2.15 ns
τ fluorescence lifetime Trp134 ([2]; pH 5.0): 6.58 ns
τ fluorescence lifetime Trp213 ([2]; pH 5.0): 3.04 ns
τ fluorescence lifetime Trp134 ([2]; pH 7.4): 6.54 ns
τ fluorescence lifetime Trp213 ([2]; pH 7.4): 2.93 ns
Fluctuation of the amplitudes of the induced CD spectra [3]: ~0.2 mdeg

COC(=O)c1cc(O)c(O)c(O)c1 [MG, methyl gallate]
KSV (Stern–Volmer constant, BSA fluorescence quenching) ([1]; pH 3.0): 0.85 × 10^4 M^–1
KSV (Stern–Volmer constant, BSA fluorescence quenching) ([1]; pH 5.0): 0.81 × 10^4 M^–1
KSV (Stern–Volmer constant, BSA fluorescence quenching) ([1]; pH 7.4): 5.4 × 10^4 M^–1
τ fluorescence lifetime Trp134 ([2]; pH 3.0): 5.38 ns
τ fluorescence lifetime Trp213 ([2]; pH 3.0): 2.11 ns
τ fluorescence lifetime Trp134 ([2]; pH 5.0): 6.49 ns
τ fluorescence lifetime Trp213 ([2]; pH 5.0): 2.85 ns
τ fluorescence lifetime Trp134 ([2]; pH 7.4): 6.29 ns
τ fluorescence lifetime Trp213 ([2]; pH 7.4): 2.06 ns
Reduction of fluorescence lifetime of Trp213 ([2]; pH 7.4 only, 25 μM): 30%
Fluctuation of the amplitudes of the induced CD spectra [3]: ~0.2 mdeg

CCCCC1C(=O)N(c2ccccc2)N(c2ccccc2)C1=O [PB, phenylbutazone]
Association constant, Sudlow site I (BSA Sudlow site I): 6.2 × 10^5 M^–1

CCCCNC(=O)NS(=O)(=O)c1ccc(C)cc1 [TB, tolbutamide]
Inhibition of EGCg binding to BSA (BSA): did not inhibit
Association constant, Sudlow site I (BSA Sudlow site I): 8.7 × 10^4 M^–1
Association constant, Sudlow site II (BSA Sudlow site II): 0.81 × 10^4 M^–1
